# Measured values from different studies.
# MAOB: Amine oxidase [flavin-containing] B (MAOB, Homo sapiens, UniProt P27338)
# ADRB1: Beta-1 adrenergic receptor (ADRB1, Homo sapiens, UniProt P08588)
Structure (SMILES),target,test,setting,IC50
CCCCNNC(=O)c1ccc(Br)cc1,"Histone deacetylase 9 (HDAC9, Homo sapiens, UniProt Q9UKV0)","enzyme activity, inhibitor, fluorescence",,> 100 µM
CC[C@H](C)[C@H](NC(=O)[C@H](Cc1c[nH]c2ccccc12)NC(=O)[C@H](C)NC(=O)[C@@H]1CSCC(=O)N[C@@H](Cc2ccc(O)cc2)C(=O)NCC(=O)N[C@@H](CCC(N)=O)C(=O)N[C@@H](CO)C(=O)N[C@@H](Cc2c[nH]cn2)C(=O)N[C@@H](CO)C(=O)N[C@@H](C)C(=O)N[C@@H](Cc2c[nH]c3ccccc23)C(=O)N1)C(=O)N[C@@H](CC(N)=O)C(=O)N[C@@H](Cc1ccc(O)cc1)C(=O)N[C@@H](CC(N)=O)C(=O)N1CCC[C@H]1C(N)=O,"Pancreatic alpha-amylase (Homo sapiens, UniProt P04746)","enzyme activity, inhibitor, absorbance",,6 µM
COc1ccc2c(c1)[nH]c1c(C)nccc12,MAOB,"enzyme activity, inhibitor",,37.5 µM
CCOc1ccccc1OCCN[C@H](C)Cc1ccc(OC)c(S(N)(=O)=O)c1,ADRB1,"ligand displacement, radioligand",,2.5 µM
C#CCN(C)c1nc(NCCCCC2CCN(Cc3ccccc3)CC2)c(C#N)c(-c2ccccc2)c1C#N,MAOB,"enzyme activity, inhibitor, fluorescence",with preincubation,> 100 µM
CSCC[C@@H]1NC(=O)[C@H](CC(N)=O)NC(=O)[C@H](CCCNC(=N)N)NC(=O)[C@H]([C@@H](C)O)NC(=O)[C@H](Cc2ccc(O)cc2)NC(=O)[C@@H](NC(=O)[C@H](C)N)CSSC[C@@H](C(N)=O)NC(=O)[C@H](CCC(N)=O)NC(=O)[C@H](CC(N)=O)NC1=O,"Lysine-specific demethylase 4C (KDM4C, Homo sapiens, UniProt Q9H3R0)","enzyme activity, inhibitor, TR-FRET",,406 µM
C#CCNc1nc(NCCCC2CCN(Cc3ccccc3)CC2)c(C#N)c(-c2ccccc2)c1C#N,MAOB,"enzyme activity, inhibitor, fluorescence",with preincubation,> 100 µM
O=[N+]([O-])c1cc(Cl)c(O)c(Cl)c1,"Sulfotransferase 1A1 (SULT1A1, Homo sapiens, UniProt P50225, R213H)","enzyme activity, inhibitor",,0.7 µM
C#CCNc1nc(NCCC2CCN(Cc3ccccc3)CC2)c(C#N)c(-c2ccccc2)c1C#N,MAOB,"enzyme activity, inhibitor, fluorescence",with preincubation,> 100 µM
COc1cccc(CO)c1,MAOB,"enzyme activity, inhibitor, fluorescence",,> 10 µM
CC(C)(C)c1ccc(NC(=O)c2ncn(CC(=O)NCc3ccc4c(c3)OCO4)n2)cc1,"Histone-lysine N-methyltransferase SUV39H2 (SUV39H2, Homo sapiens, UniProt Q9H5I1)","enzyme activity, inhibitor",,> 250 µM
O=c1c2ccccc2[se]n1-c1ccccc1,"ung (Escherichia coli, UniProt P12295)","enzyme activity, inhibitor",,> 200 µM
C[C@H](N)Cn1ncc2ccc3c(c21)CCCO3,ADRB1,"ligand displacement, radioligand",,5 µM
